Data on 16 compounds can be found in paper PMC5481492 (Chemico-biological interactions, 2016).

Like-named read-outs stand apart in the source and are kept apart here.

Test [1] addresses T1, horse liver ADH1E S48T/F93A (Equus caballus, UniProt P00327, F94A/S49T). In words: Transient. The format is biochemical. The settings on record: pH 8.0, 25 °C; 2 mM NAD+ (oxidation) or stoichiometric NADH (reduction). In a few lines: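 Stopped-flow (three-syringe, 2.5 ms dead time) at 25 °C in 33 mM sodium phosphate, 0.25 mM EDTA, pH 8.0. Enzyme at 6–15 μN (active sites) was mixed with 2 mM NAD⁺ and varied alcohol (oxidation), or with NADH equal to the enzyme concentration and varied carbonyl compound (reduction). A328 bursts (Δε 5500 M⁻¹cm⁻¹) were fitted as first-order; rate constants were analysed against substrate concentration.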

The target in test [2] is T2, horse liver ADH1E F93A (Equus caballus, UniProt P00327, F94A). The settings on record: cited from earlier work; for Substrate deuterium isotope effect on k max: value in brackets.
For test [3], the target named is T3, horse liver ADH1E (EqADH1E), wild-type (Equus caballus, UniProt P00327). The settings on record: value in parentheses; cited from earlier work.
For test [4], the target named is T4, horse liver ADH1E S48T (Equus caballus, UniProt P00327, S49T). The test can be described thus: Steady-state kinetics, S48T enzyme. The format is biochemical. The settings on record: for Michaelis constant for coenzyme (Ka NAD+, Kq NADH) / Ki / Turnover number (V1/Et ethanol oxidation, V2/Et acetaldehyde reduction): pH 8.0, 25 °C; for Michaelis constant for coenzyme (Ka NAD+, Kq NADH): both substrates varied; for Ki: read-out: Inhibition constant for coenzyme (Kia NAD+, Kiq NADH); for Ratio of V/Km for (R)- to (S)-enantiomers: enantioselectivity.

Test [5] deals with horse liver ADH1E S48A (Equus caballus, UniProt P00327, S49A). The test can be described thus: Steady-state kinetics, S48A enzyme. The format is biochemical. The settings on record: pH 8.0, 25 °C; for Michaelis constant for coenzyme (Ka NAD+, Kq NADH): both substrates varied; for Ki: read-out: Inhibition constant for coenzyme (Kia NAD+, Kiq NADH).
For test [6], the target named is T2, horse liver ADH1E F93A. The test can be described thus: Steady-state kinetics, F93A enzyme. Format: biochemical. The settings on record: for Michaelis constant for coenzyme (Ka NAD+, Kq NADH): both substrates varied; for Ki: read-out: Inhibition constant for coenzyme (Kia NAD+, Kiq NADH); for Ratio of V/Km for (R)- to (S)-enantiomers: enantioselectivity.
For test [7], the target named is T1, horse liver ADH1E S48T/F93A. The test can be described thus: Steady-state kinetics, S48T/F93A enzyme. Format: biochemical. The settings on record: for Michaelis constant for coenzyme (Ka NAD+, Kq NADH) / Ki / Turnover number (V1/Et ethanol oxidation, V2/Et acetaldehyde reduction): pH 8.0, 25 °C; for Michaelis constant for coenzyme (Ka NAD+, Kq NADH): both substrates varied; for Ki: read-out: Inhibition constant for coenzyme (Kia NAD+, Kiq NADH); for Increase of the R/S ratio (inversion of enantioselectivity) as compared to wild-type enzyme: S48T/F93A relative to wild-type; for Ratio of V/Km for (R)- to (S)-enantiomers: enantioselectivity.

In test [8] the target is T2, horse liver ADH1E F93A. In words: Transient. The format is biochemical. The settings on record: for K m (transient reaction) / k max (transient oxidation): pH 8.0, 25 °C, 2 mM NAD+.
Test [9] deals with T3, horse liver ADH1E (EqADH1E), wild-type. The settings on record: pH 8.0, 25 °C; cited from earlier work.
Test [10] has the same target. The test can be described thus: Steady-state kinetics, wild-type enzyme. The format is biochemical. The settings on record: enantioselectivity.
Test [11] shares this target. The settings on record: pH 8.5, 25 °C, cited from earlier work.
The target of test [12] is T4, horse liver ADH1E S48T. The test can be described thus: Inhibition of ethanol oxidation, S48T enzyme. The format is biochemical.
Test [13] has as its target T2, horse liver ADH1E F93A. In words: Inhibition of ethanol oxidation, F93A enzyme. The format is biochemical.
The target in test [14] is T1, horse liver ADH1E S48T/F93A. In words: Inhibition of ethanol oxidation, S48T/F93A enzyme. The format is biochemical.
Test [15] addresses T3, horse liver ADH1E (EqADH1E), wild-type. The settings on record: cited from earlier work.
Setting [16] is: competitive against ethanol, pH 8.0, 25 °C.

horse liver ADH1E S48A, sequence (P00327 whole entry S49A): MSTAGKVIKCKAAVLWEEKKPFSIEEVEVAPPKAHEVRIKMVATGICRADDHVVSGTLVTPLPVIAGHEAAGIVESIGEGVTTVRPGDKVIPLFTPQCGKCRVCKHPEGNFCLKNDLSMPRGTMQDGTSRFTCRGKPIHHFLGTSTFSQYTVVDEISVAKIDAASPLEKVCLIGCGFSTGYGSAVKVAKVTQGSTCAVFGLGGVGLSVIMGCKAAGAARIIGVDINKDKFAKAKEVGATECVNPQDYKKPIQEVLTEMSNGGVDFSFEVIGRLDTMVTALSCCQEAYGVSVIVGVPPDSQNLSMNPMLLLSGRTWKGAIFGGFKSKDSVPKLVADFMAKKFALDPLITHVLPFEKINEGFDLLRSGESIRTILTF
T1 sequence (P00327 whole entry S49T/F94A): as the sequence (P00327 whole entry S49A) above, with A49T, F94A counted along it
T3 sequence (P00327 whole entry): as the sequence (P00327 whole entry S49A) above, with A49S counted along it
T4 sequence (P00327 whole entry S49T): as the sequence (P00327 whole entry S49A) above, with A49T counted along it
T2 sequence (P00327 whole entry F94A): as the sequence (P00327 whole entry S49A) above, with A49S, F94A counted along it

In the case of `OCc1ccccc1` [Benzyl alcohol, benzyl alcohol], the “K m (transient reaction)” value was 15 mM in test [1] and 0.03 mM in test [3]. Also, the “k max (transient oxidation or reduction)” value in test [1] is 78 s⁻¹; in test [2] it was 3.3 s⁻¹; in [3], 24 s⁻¹. Besides, in [2], the “Substrate deuterium isotope effect on k max” value is 4.0.

As for `NC(=O)C1=CN([C@@H]2O[C@H](COP(=O)(O)OP(=O)(O)OC[C@H]3O[C@@H](n4cnc5c(N)ncnc54)[C@H](O)[C@@H]3O)[C@@H](O)[C@H]2O)C=CC1` [NADH], the “Michaelis constant for coenzyme (Ka NAD+, Kq NADH)” value in [4] was 6.3 µM; in [5] it was 44 µM; in test [6] (pH 8.0, 25 °C), 1.9 µM; in test [7] it was 5.0 µM; in [9] it was 5.8 µM. In addition, the Ki was 0.57 µM in test [4]; 21 µM in test [5]; 0.036 µM in test [6] (pH 8.0, 25 °C); 0.054 µM in test [7]. Moreover, the “Rate constant for binding of NADH” value in test [8] (transient kinetics, stated in a paragraph on the F93A and S48T/F93A enzymes) was determined as 1e+07 M⁻¹ s⁻¹.

`CC[C@@H](C)O` [(R)-2-Butanol, (R)-2-butanol]: in test [1], the “K m (transient reaction)” value was 26 mM and the “k max (transient oxidation or reduction)” value was 130 s⁻¹. For the same compound, in test [8], the “K m (transient reaction)” value stood at 1.2 mM and the “k max (transient oxidation)” value was found to be 44 s⁻¹. Moreover, the “k max (transient oxidation or reduction)” value in [3] is 15 s⁻¹.

As for `CC(O)c1ccccc1` (stereo not shown) [sec-Phenethyl alcohol, sec-phenethyl alcohol], the “Ratio of V/Km for (R)- to (S)-enantiomers” value (shortened to “Ratio of V/Km”) in [10] amounted to 0.067; in test [6], 0.34; in test [7], 13. Further, the “Increase of the R/S ratio (inversion of enantioselectivity) as compared to wild-type enzyme” value in test [7] is recorded as 190 fold.

Regarding `CCC(C)O` (stereo not shown) [2-Butanol, 2-butanol], the “Ratio of V/Km” value in [10] turned out to be 0.45; in [4] it was 0.88; in test [6], 1.1; in [7], 4.3. Further, in test [7], the “Increase of the R/S ratio (inversion of enantioselectivity) as compared to wild-type enzyme” value came out at 10 fold.

In general, Km refers to the concentration of substrate that gives half-maximal velocity. Take `CCC(C)=O` [2-Butanone, 2-butanone]: in [7] (ketone reduction, 0.1 mM NADH), the Km came out at 12.7 ± 0.9 mM and the V2/Et amounted to 0.081 ± 0.002 s⁻¹. For the same compound, in test [1], the “K m (transient reaction)” value stood at 29 mM and the “k max (transient oxidation or reduction)” value was 0.14 s⁻¹. Moreover, the “k max (transient oxidation or reduction)” value in [3] was 0.12 s⁻¹. Besides, in test [11] ((pro-R)-2-butanone pathway), the “Binding rate constant k−6” value is 6.5 M⁻¹ s⁻¹ and the “Dissociation rate constant k6” value was 4.3 s⁻¹. For the same compound, in test [11] ((pro-S)-2-butanone pathway), the “Binding rate constant k−6” value is 180 M⁻¹ s⁻¹ and the “Dissociation rate constant k6” value was 2.5 s⁻¹.

`O=Cc1ccccc1` [Benzaldehyde, benzaldehyde]: in test [1], the “K m (transient reaction)” value is on record as 0.26 mM and the “k max (transient oxidation or reduction)” value turned out to be 0.67 s⁻¹. Besides, in test [2], the “k max (transient oxidation or reduction)” value is 2.2 s⁻¹ and the “Substrate deuterium isotope effect on k max” value was 3.4. Moreover, in test [3], the “K m (transient reaction)” value is listed as 0.49 mM and the “k max (transient oxidation or reduction)” value is 320 s⁻¹.

In the case of `OCc1c(F)c(F)c(F)c(F)c1F` [pentafluorobenzyl alcohol, 2,3,4,5,6-pentafluorobenzyl alcohol], the Ki in test [12] is 740 µM; in [13], 51 µM; in test [14], greater than 10000 µM; in [15] (setting [16]) it was 0.52 µM.

For the compound `c1cn[nH]c1` [Pyrazole, pyrazole], in test [14], the Type of inhibition result is reported as “competitive inhibitor against varied concentrations of ethanol”. The Ki in [14] (setting [16]) was 8.1 µM; in [15], 0.2 µM.

Turning to `NC(=O)c1ccc[n+]([C@@H]2O[C@H](COP(=O)([O-])OP(=O)(O)OC[C@H]3O[C@@H](n4cnc5c(N)ncnc54)[C@H](O)[C@@H]3O)[C@@H](O)[C@H]2O)c1` [NAD^+], the “Michaelis constant for coenzyme (Ka NAD+, Kq NADH)” value in [4] was 11 µM; in test [5] it was 200 µM; in test [6] (pH 8.0, 25 °C) it was 3.3 µM; in [7], 4.4 µM; in test [9], 3.9 µM. Further, the Ki amounted to 15 µM in test [4]; 110 µM in test [5]; 44 µM in [6] (pH 8.0, 25 °C); 33 µM in test [7].

For the compound `CCCCCCC(C)O` (stereo not shown) [2-Octanol, 2-octanol], the “Ratio of V/Km” value in test [10] is given as 0.0034; in test [4], 0.023; in test [6], 0.62; in test [7], 2.0. For the same compound, in [7], the “Increase of the R/S ratio (inversion of enantioselectivity) as compared to wild-type enzyme” value was 590 fold.

For `CC=O` [acetaldehyde], the “Turnover number (V1/Et ethanol oxidation, V2/Et acetaldehyde reduction)” value was 20 s⁻¹ in test [4]; 0.29 s⁻¹ in [5]; 20 s⁻¹ in test [6] (pH 8.0, 25 °C); 35 s⁻¹ in test [7]; 47 s⁻¹ in [9]. In addition, the results for the “K m (transient reaction)” value in test [1] and in test [3] were 150 mM and 2.1 mM, respectively. The “k max (transient oxidation or reduction)” value in test [1] was 58 s⁻¹; in test [3], 390 s⁻¹.

For `CCO` [ethanol], the “Turnover number (V1/Et ethanol oxidation, V2/Et acetaldehyde reduction)” value was 1.7 s⁻¹ in test [4]; 0.01 s⁻¹ in test [5]; 0.35 s⁻¹ in test [6] (pH 8.0, 25 °C); 0.29 s⁻¹ in [7]; 3.5 s⁻¹ in test [9]. The “Catalytic efficiency (V1/EtKb, V2/EtKp)” value in test [6] (pH 8.0, 25 °C) was 1.7 mM⁻¹ s⁻¹; in test [9], 10 mM⁻¹ s⁻¹. Also, the “K m (transient reaction)” value is given as 38 mM in test [1], 26 mM in test [8] and 4.1 mM in [3]. In addition, the results for the “k max (transient oxidation or reduction)” value in [1] and in test [3] were 72 s⁻¹ and 180 s⁻¹, respectively. In test [8], the “k max (transient oxidation)” value was 22 s⁻¹.

Regarding `OCC(F)(F)F` [trifluoroethanol, 2,2,2-trifluoroethanol], the Ki in test [12] is 98 µM; in test [13] it was 53 µM; in test [14], 600 µM; in [15] (setting [16]) it was 8.4 µM. Besides, in test [14], the Type of inhibition result is listed as “uncompetitive inhibitor against varied concentrations of NAD^+”.

On to `OCC(F)(F)C(F)(F)C(F)(F)F` [heptafluorobutanol], for which the Ki in [14] (setting [16]) is 53 µM; in test [15], 5.3 µM.

With `CC[C@H](C)O` [(S)-2-Butanol, (S)-2-butanol], in test [1], the “K m (transient reaction)” value came out at 4.9 mM and the “k max (transient oxidation or reduction)” value worked out at 16 s⁻¹. Also, in [8], the “K m (transient reaction)” value turned out to be 1.3 mM and the “k max (transient oxidation)” value came out at 29 s⁻¹. For the same compound, in test [3], the “k max (transient oxidation or reduction)” value is 2.5 s⁻¹.
